21 compounds from ChEMBL document CHEMBL1765069, “Decahydroquinoline amides as highly selective CB2 agonists: role of selectivity on in vivo efficacy in a rodent model of analgesia” (Bioorg Med Chem Lett, 2011) can be followed below.

The structures appear in SMILES notation. Where “and” joins values, the source holds several entries; their conditions need not be identical. Equal values may be shown once.

Assay [1] addresses T1, Cannabinoid receptor 2 (Homo sapiens, UniProt P34972). The assay is described as follows: Agonist activity at human CB2 receptor expressed in CHOK1 cells assessed as inhibition of forskolin-induced cAMP production treated 15 mins before forskolin challenge measured after 1 hr by HTRF assay. It counts as functional, cell-based, CHO-K1. A digest of the protocol:
(§1)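 CHO-K1 cells (1000 per well) expressing human or rat CB1 or CB2 were preincubated with compound for 15 min at room temperature. Forskolin was then added at its EC70 for 30 min at room temperature. cAMP was detected by HTRF (d2-cAMP plus anti-cAMP cryptate) after a final 1 h incubation at room temperature. Values are reported as IC50 with % Emax.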
(Cyclic AMP is a second messenger, typically raised through Gs and lowered through Gi signalling.)

Another assay concerns the target Cannabinoid receptor 1 (Homo sapiens, UniProt P21554). The assay is described as follows: Agonist activity at human CB1 receptor expressed in CHOK1 cells assessed as inhibition of forskolin-induced cAMP production treated 15 mins before forskolin challenge measured after 1 hr by HTRF assay. It counts as functional, cell-based, CHO-K1. A digest of the protocol: as §1

Assay [2] has as its target T1, Cannabinoid receptor 2. Kind of assay: Agonist activity at human CB2 receptor expressed in CHOK1 cells assessed as inhibition of forskolin-induced cAMP production treated 15 mins before forskolin challenge measured after 1 hr by HTRF assay relative to control. Type of assay: functional, cell-based. The following applies: CHO-K1. A digest of the protocol: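 CHO-K1 cells (1000 per well) expressing human or rat CB1 or CB2 were preincubated with compound at room temperature for 15 min. Forskolin at EC70 was then added for a further 30 min at room temperature. cAMP was read by HTRF (d2-cAMP plus anti-cAMP-cryptate, final 1 h at room temperature). IC50 and % Emax were reported.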

As usually defined, the IC50 is the concentration at which inhibition is half-maximal. By Emax is commonly meant the greatest response seen or fitted, relative to the assay's reference.

T1 sequence (P34972 whole entry): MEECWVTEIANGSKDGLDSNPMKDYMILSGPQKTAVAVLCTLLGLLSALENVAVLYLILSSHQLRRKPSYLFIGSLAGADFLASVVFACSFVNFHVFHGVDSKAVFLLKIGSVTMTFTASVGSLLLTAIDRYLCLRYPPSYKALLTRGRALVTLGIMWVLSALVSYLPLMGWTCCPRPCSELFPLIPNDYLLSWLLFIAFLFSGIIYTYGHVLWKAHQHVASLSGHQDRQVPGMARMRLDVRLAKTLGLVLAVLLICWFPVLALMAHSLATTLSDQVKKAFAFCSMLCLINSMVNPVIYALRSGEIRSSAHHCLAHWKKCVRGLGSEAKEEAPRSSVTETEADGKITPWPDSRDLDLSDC
Sequence of Cannabinoid receptor 1 (P21554 whole entry): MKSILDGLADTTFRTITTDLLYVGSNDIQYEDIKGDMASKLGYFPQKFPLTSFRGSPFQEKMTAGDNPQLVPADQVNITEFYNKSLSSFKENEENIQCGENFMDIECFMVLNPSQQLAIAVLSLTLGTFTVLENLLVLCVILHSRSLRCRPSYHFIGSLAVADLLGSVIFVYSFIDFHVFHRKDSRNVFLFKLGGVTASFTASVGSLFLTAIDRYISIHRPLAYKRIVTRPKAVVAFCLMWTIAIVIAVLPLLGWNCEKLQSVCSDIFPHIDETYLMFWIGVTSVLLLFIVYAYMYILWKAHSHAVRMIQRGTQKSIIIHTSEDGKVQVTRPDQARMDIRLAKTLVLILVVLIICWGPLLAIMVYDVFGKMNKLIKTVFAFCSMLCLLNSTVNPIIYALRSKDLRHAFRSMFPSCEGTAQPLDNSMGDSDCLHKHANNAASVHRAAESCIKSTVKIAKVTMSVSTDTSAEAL

On to `O=C(c1csc(-c2ccncc2)n1)N1CCC(O)(c2ccccc2)[C@@H]2CCCC[C@@H]21` (some centres undefined), for which the IC50 on Cannabinoid receptor 2 [1] is 5220 nM and 597 nM; at Cannabinoid receptor 1, more than 17000 nM.
On to `O=C(c1cc(-c2ccccc2F)n[nH]1)N1CC[C@](O)(c2ccccc2)[C@H]2CCCC[C@@H]21`, for which the half-maximal inhibitory concentration (IC50) on Cannabinoid receptor 2 [1] is 1290 nM; at Cannabinoid receptor 1, more than 17000 nM.
On to `CS(=O)(=O)c1ccc([C@@]2(O)CCN(C(=O)c3ccccc3)[C@H]3CCCC[C@@H]32)cc1`, for which the Emax at Cannabinoid receptor 2 [2] worked out at 56%. For the same compound, at Cannabinoid receptor 2 [1], the IC50 stood at 106 nM.
Taken in the same sequence, the figures for `COc1ccc([C@@]2(O)CCN(C(=O)c3ccccc3)[C@H]3CCCC[C@@H]32)cc1` were 66% and 358 nM.
The matching figures for `O=C(c1ccccc1)N1CC[C@](O)(c2cccnc2)[C@H]2CCCC[C@@H]21`: 86% and 938 nM.
Taken in the same sequence, the figures for `O=C(c1ccccc1)N1CC[C@](O)(c2ccc(Cl)cc2)[C@H]2CCCC[C@@H]21` were 88% and 155 nM.
In the case of `O=C(c1ccccc1)N1CC[C@](O)(c2cccc(Cl)c2)[C@H]2CCCC[C@@H]21`, at Cannabinoid receptor 2 [2], the Emax came out at 69%. The IC50 on Cannabinoid receptor 2 [1] was 493 nM.
Taken in the same sequence, the figures for `N#Cc1cccc([C@@]2(O)CCN(C(=O)c3ccccc3)[C@H]3CCCC[C@@H]32)c1` were 85% and 1050 nM.
The matching figures for `CS(=O)(=O)c1cccc([C@@]2(O)CCN(C(=O)c3ccccc3)[C@H]3CCCC[C@@H]32)c1`: 52% and 338 nM.
Taken in the same sequence, the figures for `O=C(c1ccccc1)N1CC[C@](O)(c2cccc(C(F)(F)F)c2)[C@H]2CCCC[C@@H]21` were -16% and 810 nM.
As for `O=C(c1ccccc1)N1CC[C@](O)(c2ccccn2)[C@H]2CCCC[C@@H]21`, at Cannabinoid receptor 2 [2], the Emax amounted to 65%. On Cannabinoid receptor 2 [1], the IC50 amounted to 1360 nM.
In the case of `O=C(c1cccc2[nH]ncc12)N1CCC(O)(c2ccccc2)[C@@H]2CCCC[C@@H]21` (some centres undefined), the IC50 at Cannabinoid receptor 2 [1] was determined as 4.9 nM; on Cannabinoid receptor 1 it was 4250 nM.
For the compound `CN1CCCCC1C(=O)N1CC[C@@](O)(c2ccccc2)[C@@H]2CCCC[C@@H]21` (mixture of isomers), the Emax on Cannabinoid receptor 2 [2] was found to be 100%. Moreover, the IC50 was 56 nM on Cannabinoid receptor 2 [1] and more than 17000 nM at Cannabinoid receptor 1.
Turning to `O=C(C1CNCCN1)N1CC[C@@](O)(c2ccccc2)[C@@H]2CCCC[C@@H]21` (mixture of isomers), on Cannabinoid receptor 2 [2], the Emax came to 91%. The 50% inhibitory concentration (IC50) at Cannabinoid receptor 2 [1] is 62 nM; on Cannabinoid receptor 1, more than 17000 nM.
Taken in the same sequence, the figures for `CN1CC(C(=O)N2CC[C@@](O)(c3ccccc3)[C@@H]3CCCC[C@@H]32)CCC1=O` (mixture of isomers) were 99%, 135 nM and more than 17000 nM.
For the compound `Cc1ccc(C(=O)N2CC[C@@](O)(c3ccccc3)[C@@H]3CCCC[C@@H]32)cn1` (racemic), the Emax at Cannabinoid receptor 2 [2] was 99%.
With `O=C(c1cccc2[nH]ncc12)N1CCC(O)(c2ccccc2)[C@@H]2CCCC[C@@H]21` (single isomer, unassigned), the results for the IC50 on Cannabinoid receptor 2 [1] and at Cannabinoid receptor 1 were 1.6 nM and more than 17000 nM, respectively.
In the case of `O=C(c1csc(-c2ccncc2)n1)N1CCC(O)(c2ccccc2)[C@@H]2CCCC[C@@H]21` (single isomer, unassigned; form 1), the concentration for half-maximal inhibition (IC50) on Cannabinoid receptor 2 [1] was 0.55 nM; at Cannabinoid receptor 1 it was more than 17000 nM.
Take `O=C(c1csc(-c2ccncc2)n1)N1CCC(O)(c2ccccc2)[C@@H]2CCCC[C@@H]21` (single isomer, unassigned; form 2): the 50% inhibitory concentration (IC50) was 7.9 nM on Cannabinoid receptor 2 [1] and more than 17000 nM on Cannabinoid receptor 1.
Taken in the same sequence, the figures for `O=C(c1csc(-c2ccncc2)n1)N1CCC(O)(c2ccccc2)[C@@H]2CCCC[C@@H]21` (single isomer, unassigned; form 3) were 388 nM and more than 17000 nM.
In the case of `O=C(c1csc(-c2ccncc2)n1)N1CCC(O)(c2ccccc2)[C@@H]2CCCC[C@@H]21` (single isomer, unassigned; form 4), the figures for the IC50 on Cannabinoid receptor 2 [1] and at Cannabinoid receptor 1 were more than 17000 nM and 930 nM, respectively.
